Laboratory results: ChEMBL document CHEMBL1143096, “Synthesis and antitumor activity of benzils related to combretastatin A-4” (Bioorg Med Chem Lett, 2008)
pIC50: −log10 of the molar value. Active and inactive are the calls of the source. The rule behind the calls is not given here.

What was measured:
HCT-116 [1] = test: Cytotoxicity against human HCT116 cells; assay type: functional, cell-based
Procedure, shortened: (§1)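 Growth inhibition assay; IC50 taken as the sample concentration producing 50% reduction in cell growth, each drug concentration tested in triplicate.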

[2] = Inhibition of tubulin assembly at 130 uM
[3] = Inhibition of tubulin assembly at 13 uM
[4] = Inhibition of tubulin assembly
K562 = test: Cytotoxicity against human K562 cells; assay type: functional, cell-based
[5] = Cytotoxicity against human H1299 cells; assay type: functional, cell-based; details: NCI-H1299; procedure, shortened: as §1
MDA-MB-231 = test: Cytotoxicity against human MDA-MB-231 cells; assay type: functional, cell-based
HCT-116 [6] = test: Cell cycle arrest in human HCT116 cells assessed as accumulation at G2/M phase at 10 nM after 24 hrs by flow cytometry; assay type: functional
Procedure, shortened: (§2)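 Flow cytometry of cellular DNA content after 24 h exposure to 10, 20 or 50 nM; percentage of cells in G2/M phase reported, DMSO vehicle control; data representative of three independent experiments.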

HCT-116 [7] = test: Cell cycle arrest in human HCT116 cells assessed as accumulation at G2/M phase at 20 nM after 24 hrs by flow cytometry; assay type: functional; procedure, shortened: as §2
HCT-116 [8] = test: Cell cycle arrest in human HCT116 cells assessed as accumulation at G2/M phase at 50 nM after 24 hrs by flow cytometry; assay type: functional; procedure, shortened: as §2
[9] = Cell cycle arrest in human H1299 cells assessed as accumulation at G2/M phase at 10 nM after 24 hrs by flow cytometry; assay type: functional, cell-based; details: NCI-H1299; procedure, shortened: as §2
[10] = Cell cycle arrest in human H1299 cells assessed as accumulation at G2/M phase at 20 nM after 24 hrs by flow cytometry; assay type: functional, cell-based; details: NCI-H1299; procedure, shortened: as §2
[11] = Cell cycle arrest in human H1299 cells assessed as accumulation at G2/M phase at 50 nM after 24 hrs by flow cytometry; assay type: functional, cell-based; details: NCI-H1299; procedure, shortened: as §2
HCT-116 [12] = test: Induction of apoptosis in human HCT116 cells after 24 hrs by caspase activation assay; assay type: functional, cell-based
Procedure, shortened: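 Cells treated with 10, 50 and 100 nM for 24 h; caspase 3 and 7 activities measured by standard caspase cleavage assay.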

HUVEC [13] = test: Cytotoxicity against HUVEC; assay type: cell-based; details: Homo sapiens
Procedure, shortened: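 HUVEC proliferation measured after 72 h incubation; IC50 derived for growth inhibition.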

HUVEC [14] = test: Disruption of integrity of newly formed blood vessels of HUVEC at 100 nM after 3 hrs by tube formation assay; assay type: functional, cell-based; details: Homo sapiens, Blood vessel
Procedure, shortened: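 HUVEC seeded on Matrigel; 24 h later, compound (100 nM) or vehicle added to formed cords; images taken 3 h after addition to assess network integrity.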

Structure (SMILES)	pIC50 (HCT-116 [1])	inhibition [2]	inhibition [3]	further results
COc1cc(C(=O)C(=O)c2ccccc2)cc(OC)c1OC	5.52	79%	34%	
COc1ccc(C(=O)C(=O)c2cc(OC)c(OC)c(OC)c2)cc1	6.52	89%	58%	pIC50 [4]: 4.68
COc1cc(C(=O)C(=O)c2cccc(O)c2)cc(OC)c1OC	5.70	69%	42%	
COc1cc(C(=O)C(=O)c2cnc3ccccc3c2)cc(OC)c1OC		58%	35%	Activity (HCT-116 [1]): inactive
COc1ccc(C(=O)C(=O)c2cc(OC)c(OC)c(OC)c2)cc1O	7.46	73%	65%	pIC50 (K562): 7.60; pIC50 [5]: 7.52; pIC50 (MDA-MB-231): 7.40; pIC50 [4]: 5.82; Activity (HCT-116 [6]): 11%; Activity (HCT-116 [7]): 18.5%; Activity (HCT-116 [8]): 22.8%; Activity [9]: 11.4%; Activity [10]: 15%; Activity [11]: 27.7%; Activity (HCT-116 [12]): Active; pIC50 (HUVEC [13]): 7.46
COc1cc(C(=O)C(=O)c2ccc(C#N)cc2)cc(OC)c1OC		28%		Activity (HCT-116 [1]): inactive
COc1ccc(C(=O)C(=O)c2cc(OC)c(OC)c(OC)c2)cc1OC	6.52	85%	52%	pIC50 [4]: 4.20
COc1ccc(/C=C\c2cc(OC)c(OC)c(OC)c2)cc1O [COMBRETASTATIN A4]	8.74	88%	77%	pIC50 [5]: 8.30; pIC50 (HUVEC [13]): 8.60
COc1ccc(C(=O)C(=O)c2cc(OC)c(OC)c(OC)c2)cc1N	7.42	88%	82%	pIC50 (K562): 7.70; pIC50 [5]: 7.30; pIC50 (MDA-MB-231): 7.52; pIC50 [4]: 5.30; Activity (HCT-116 [6]): 13%; Activity (HCT-116 [7]): 15.9%; Activity (HCT-116 [8]): 28%; Activity [9]: 11.7%; Activity [10]: 12.2%; Activity [11]: 16.5%; Activity (HCT-116 [12]): Active; Activity (HUVEC [14]): Active; pIC50 (HUVEC [13]): 7.40
COc1cc(C(=O)C(=O)c2ccc3ccccc3c2)cc(OC)c1OC	5.52	80%	23%	
COc1ccc(C(=O)C(=O)c2cc(OC)c(OC)c(OC)c2)cc1OC(C)=O	7.40	14%		pIC50 (K562): 7.60; pIC50 [5]: 7.52; pIC50 (MDA-MB-231): 7.40
COc1cc(C(=O)C(=O)c2ccccc2C#N)cc(OC)c1OC		0%	12%	Activity (HCT-116 [1]): inactive
COc1cc(C(=O)C(=O)c2ccccn2)cc(OC)c1OC		23%		Activity (HCT-116 [1]): inactive
COc1ccc(C(=O)C(=O)c2cc(OC)c(OC)c(OC)c2)cc1NC(C)=O	6.46	45%	45%	
COc1ccc(C(=O)C(=O)c2cc(OC)c(OC)c(OC)c2)cc1F	6.15	73%	47%	
